The list is not random: actives were taken first. Their share in the collection is about 3.3%.
ABCB6 inh 2 = inhibitors of human ABC transporter ABCB6; K562-ABCB6 porphyrin accumulation, flow cytometry, 1 h; active compounds read low; fluorescence ratio to DMSO, % at 10 µM; Q9NP58; 360,000 tested, 0.19% active;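 active = fluorescence ratio to DMSO below 75%, the collection mean minus 3 SD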;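 note: signal is porphyrin accumulated inside mitochondria; 100% equals median channel fluorescence of DMSO control wells; lower ratio means ABCB6 inhibition with less porphyrin fluorescence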
STAT3 activator = STAT3 signaling activation; AID 871; U3A cells, IL-6 STAT3-luciferase reporter, luminescence; 100% = signal with IL-6 EC80 alone; 190,000 tested, 0.91% active; activation (% of control), % at 5.6 µM;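 active = activation above the screen-wide mean of compound activation plus 3 SD, cut at about 130% in these data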;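 note: 0% = background luminescence of wells with medium and substrate only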
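Assay system – human STAT1-deficient U3A cells with stable STAT3-luciferase reporter · Also added – IL-6 (33 ng/mL) · Schedule – compound 1 h, then IL-6 6 h at 37 °C · Technique – reporter luminescence signal · Evaluation – % activation versus median of IL-6-stimulated wells · Benchmarks – IL-6-only wells as 100% reference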
AHR activator = activates the human aryl hydrocarbon receptor; AID 2796; P35869; AHR-responsive luciferase reporter cells, luminescence; activation, % at 5 µM; 320,000 tested, 2.5% active; in the data active = activation above about 47%;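 note: 0% = vehicle wells and 100% = reference agonist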
Target sequence (P35869 whole entry, looked up): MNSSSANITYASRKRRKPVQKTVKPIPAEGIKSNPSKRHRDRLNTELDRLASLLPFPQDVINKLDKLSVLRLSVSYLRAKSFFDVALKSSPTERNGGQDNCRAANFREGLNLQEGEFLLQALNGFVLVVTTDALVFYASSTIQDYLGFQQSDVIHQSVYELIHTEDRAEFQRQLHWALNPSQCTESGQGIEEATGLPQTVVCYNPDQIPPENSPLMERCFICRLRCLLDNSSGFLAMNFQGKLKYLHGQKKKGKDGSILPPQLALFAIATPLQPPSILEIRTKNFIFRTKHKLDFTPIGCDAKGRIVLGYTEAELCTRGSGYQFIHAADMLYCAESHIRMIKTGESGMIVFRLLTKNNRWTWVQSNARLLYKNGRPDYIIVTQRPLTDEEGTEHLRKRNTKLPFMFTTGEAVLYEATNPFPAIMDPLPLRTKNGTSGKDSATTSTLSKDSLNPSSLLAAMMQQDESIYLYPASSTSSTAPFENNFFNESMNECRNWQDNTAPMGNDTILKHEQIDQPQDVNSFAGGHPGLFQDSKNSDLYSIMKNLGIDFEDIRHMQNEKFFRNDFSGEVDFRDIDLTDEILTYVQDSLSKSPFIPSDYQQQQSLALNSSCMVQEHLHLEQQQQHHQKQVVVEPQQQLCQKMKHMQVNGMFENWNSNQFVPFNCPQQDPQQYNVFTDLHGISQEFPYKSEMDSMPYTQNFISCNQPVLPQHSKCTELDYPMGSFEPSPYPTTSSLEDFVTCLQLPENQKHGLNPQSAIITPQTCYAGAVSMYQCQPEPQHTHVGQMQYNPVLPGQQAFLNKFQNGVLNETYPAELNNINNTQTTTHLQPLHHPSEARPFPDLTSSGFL
FXN GAA850 act = activators of GAA850 frataxin (FXN) promoter. HEK293 lucGAA850 FXN promoter luciferase reporter, 24 h; percent of 10 µM SAHA response. activation, % at 6 µM. 360,000 tested, 0.56% active. AID 540364;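 active = activation above the average of all compounds screened plus 3 SD, cutoff fixed separately per campaign, cut at about 7.5% in these data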;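 note: 0% = DMSO wells and 100% = 10 µM SAHA wells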
GAA30 counter = activates GAA30 frataxin promoter, counter-screen for GAA850 activators; activation, % at 6 µM; AID 588350; shares compounds with FXN GAA850 act; HEK293 lucGAA30 FXN promoter luciferase, 24 h; DMSO = 0%, 5 µM ipriflavone = 100%; 1,900 tested, 66% active;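 active = mean activation above the mean of solvent-only control wells plus 3 SD, cut at about 22% in these data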;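 note: counterscreen of GAA850 promoter hits where activity marks nonselective or luminescence artifacts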
FXN GAA850 conf = GAA850 FXN promoter activation confirmation | shares compounds with FXN GAA850 act | HEK293 lucGAA850 FXN promoter luciferase reporter, 24 h; 100% = activation by SAHA | activation, % at 6 µM | 1,900 tested, 86% active | AID 588351;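 active = mean activation above a set limit taken from the primary screen, cut at about 8% in these data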;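 note: 0% = DMSO wells and 100% = 10 µM SAHA wells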
Active calls of the source: *; . = no result shown.

SMILES	ABCB6 inh 2	STAT3 activator	AHR activator	FXN GAA850 act	GAA30 counter	FXN GAA850 conf
CC(C)c1nc2sc3c(NCc4ccco4)ncnc3c2c2c1COC(C)(C)C2	99.0	109.9	-5.3	8.1*	9.5	8.0*
CCC(CC)C(=O)Nc1cccc(/C(C)=N/NC(=O)c2ccccc2Cl)c1	91.0	95.0	10.1	-2.5	.	.
COc1ccccc1C(=O)Nc1ccc2c(c1)nc1n2CCSC1	90.0	99.1	12.3	8.0*	98.1*	26.6*
CCOc1ccc2nc(SCC#N)c(C#N)cc2c1	99.0	82.0	-19.1	8.2*	107.6*	31.7*
CCn1c(CNC(=O)c2ccco2)nnc1SCC(=O)Nc1ccc(Br)cc1F	97.0	99.8	-2.5	0.0	.	.
O=C(Nc1ccc(F)c(Cl)c1)c1cc(C2CCCCN2C(=O)CCc2ccccc2)on1 (stereo not drawn)	94.0	.	.	-2.8	.	.
CC1=CC(C)(C)Nc2ccc(OC(=O)CCN3C(=O)c4ccccc4C3=O)cc21	113.0	80.9	-7.3	11.0*	-15.7	22.6*
Nc1cccn2c(-c3ccc(Cl)c(Cl)c3)cnc12	153.0	114.7	22.4	11.9*	111.1*	42.7*
Cc1ccc(COc2ccccc2C(=S)N2CCCC2)cc1	96.0	109.7	4.8	8.1*	51.0*	23.2*
CC(C)Oc1ccc(C(=O)NC2=NCCS2)cc1	94.0	51.2	20.1	3.2	.	.
Cc1ccc(S(=O)(=O)Cn2nnnc2C(C(C)C)N2CCc3ccccc3C2)cc1 (stereo not drawn)	103.0	99.5	13.8	10.1*	8.5	7.7*
Cc1nnc(Cc2ccco2)c2n[nH]c(C)c12	98.0	.	.	0.5	.	.
CSCC[C@H](NC(=O)[C@H]1N2C(=O)c3ccccc3C2SC1(C)C)C(=O)NCc1ccncc1 (stereo partly drawn)	100.0	.	2.8	-1.1	.	.
CC(Oc1ccccc1F)C(=O)NNC(=O)c1cc2ccccc2o1 (stereo not drawn)	90.0	101.8	4.7	0.9	.	.
O=C(O)c1cccc2c(-c3ccccc3)c(-c3ccccc3)[nH]c12	91.0	.	0.1	1.4	.	.
COc1cc2c(O)c3c(c(-c4ccc5c(c4)OCO5)c2cc1OC)C(=O)OC3	100.0	83.8	0.9	19.8*	-8.3	26.6*
Cc1cccc(C(=O)Nc2ccc(C(=O)/C=C/c3ccncc3)cc2)c1	90.0	.	4.8	16.6*	15.9	27.3*
c1cn2c(Nc3ccc4c(c3)OCCO4)c(-c3ccc(N4CCOCC4)cc3)nc2cn1	93.0	.	22.9	8.8*	55.5*	17.9*
CC(C)=CCC(C)(C)CNC(=O)NC1CCCCC1	97.0	90.7	2.4	-2.0	.	.
CC(C)(C)N1C(=O)[C@H]2[C@@H](c3ccc(Br)cc3)N3C(=O)N(c4ccccc4)C(=O)[C@@]3(Cc3ccccc3)[C@H]2C1=O	97.0	.	-0.9	9.9*	4.6	13.6*
CCOC(=O)c1[nH]c2ccc(OC)cc2c1NC(=O)c1ccccc1C(=O)O	98.0	.	1.3	8.0*	28.5*	12.8*
O=C(Nc1ccccc1)c1cccc(=O)o1	90.0	.	-1.4	0.9	.	.
CC(=O)Nc1ccc(NC(=O)c2c(-c3ccccc3Cl)noc2C)c(C)c1	95.0	.	11.0	1.8	.	.
Nc1nc(N)nc(-c2cc(F)ccc2O)n1	101.0	.	24.7	11.9*	66.9*	41.7*
O=C1[C@H]2[C@@H](c3ccc(F)cc3)N3C(=O)N(c4cccc(F)c4)C(=O)[C@@]3(Cc3ccc(Cl)cc3)[C@H]2C(=O)N1C1CCCCC1	100.0	.	6.0	11.7*	20.3	11.0*
SMILES	ABCB6 inh 2	STAT3 activator	AHR activator	FXN GAA850 act	GAA30 counter	FXN GAA850 conf
Cc1cccn2c(=O)c3cc(S(=O)(=O)c4ccc(F)cc4)c(=N)n(Cc4ccco4)c3nc12	95.0	.	-5.1	2.7	.	.
O=C(NCCO)C1COc2ccccc2O1 (stereo not drawn)	100.0	93.9	-0.4	-1.0	.	.
CC1CCC(NC(=O)CCn2ccc3cc(S(=O)(=O)N4CCCC4)ccc32)CC1 (stereo not drawn)	95.0	.	-0.1	8.4*	8.8	8.9*
COc1ccc2c(c1)Cc1sc(NC(C)=O)nc1-2	87.0	98.9	-4.9	8.2*	111.1*	31.9*
CCCC(=O)N1CCCC1(C)C(=O)N(C)Cc1cccc2ccccc12 (stereo not drawn)	97.0	.	.	-5.3	.	.
O=C(COc1ccccc1Cl)NC(=O)NC1CCCC1	102.0	93.4	0.2	8.0*	111.4*	29.6*
CC(C)(C)c1ccc(OCc2ccc(C(=O)N3CCOCC3)o2)cc1	100.0	111.9	17.5	8.4*	51.9*	24.0*
C[C@@H]1OC(C2CCCCC2)N(C)[C@H]2C[C@H]3c4[nH]c5ccccc5c4CCN3C[C@@H]12 (stereo partly drawn)	106.0	.	.	.	.	.
O=C1CN(c2nc(-c3cccs3)nc3sc4c(c23)CCCC4)CCN1	91.0	120.9	22.8	9.3*	49.3*	23.0*
CCN1C(=O)/C(=C/c2cc(C)n(C)c2C)SC1=Nc1ccc(OC)cc1	119.0	113.7	11.0	9.9*	19.2	14.4*
COc1ccc2sc(-c3ccc(SC)cc3)c(C#CC(C)(C)O)c2c1	98.0	.	41.0	7.8*	37.3*	26.1*
CC(C)/C=C(/C(=O)c1ccc(Cl)cc1Cl)n1cncn1	98.0	.	-0.4	-1.4	.	.
CC(C)C[C@@]12C(=O)N(c3ccc(Br)cc3)C(=O)N1[C@H](c1ccc(Br)cc1)[C@@H]1C(=O)N(C(C)(C)C)C(=O)[C@@H]12	99.0	.	4.2	16.8*	18.3	18.0*
Cc1ccc(NC(=S)N/N=C/c2ccc([N+](=O)[O-])s2)cc1	127.0	88.0	9.8	11.0*	-97.2	-29.0
COc1ccc(CN2CCN(CCC(C)C)C(CCO)C2)cc1Cn1cncn1 (stereo not drawn)	93.0	104.4	1.1	-0.1	.	.
CC(C(=O)NCc1cccs1)N1C(=O)c2ccccc2C1=O (stereo not drawn)	103.0	99.9	0.9	-2.3	.	.

Screens (PubChem BioAssay)
